Reference: ChEMBL document CHEMBL3045498, “Antifeedant and larvicidal activities of Rhein isolated from the flowers of Cassia fistula L” (2011)
Converted amounts (≈) assume the structure as drawn.

Legend:
Assay type in all cases: functional
Helicoverpa armigera [1] = test: Antifeedant activity against pre-starved fourth-instar larva of Helicoverpa armigera fed on compound-treated cotton leaf assessed as antifeedant index at 500 ppm after 24 hr by leaf disk no choice method
Helicoverpa armigera [2] = test: Larvicidal activity against Helicoverpa armigera fed on compound-treated cotton leaf assessed as mortality at 125 ppm after 96 hr relative to control
Outline: (§1)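 Larvae were fed 24 h on leaf discs treated with compound at several concentrations, then kept on untreated fresh leaves. Diet was replaced every 24 h, and larval mortality was scored 96 h after treatment.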

Spodoptera litura [3] = test: Antifeedant activity against pre-starved fourth-instar larva of Spodoptera litura fed on compound-treated castor leaf assessed as antifeedant index at 250 ppm after 24 hr by leaf disc no choice method
Spodoptera litura [4] = test: Larvicidal activity against Spodoptera litura fed on compound-treated castor leaf assessed as mortality at 500 ppm after 96 hr relative to control; outline: as §1
Spodoptera litura [5] = test: Antifeedant activity against pre-starved fourth instar larva of Spodoptera litura fed on compound-treated castor leaf assessed as antifeedant index at 125 ppm after 24 hr by leaf disc no choice method
Spodoptera litura [6] = test: Antifeedant activity against pre-starved fourth-instar larva of Spodoptera litura fed on compound-treated castor leaf assessed as antifeedant index at 500 ppm after 24 hr by leaf disc no choice method
Helicoverpa armigera [7] = test: Antifeedant activity against pre-starved fourth-instar larva of Helicoverpa armigera fed on compound-treated cotton leaf assessed as antifeedant index at 125 ppm after 24 hr by leaf disk no choice method
Helicoverpa armigera [8] = test: Antifeedant activity against pre-starved fourth-instar larva of Helicoverpa armigera fed on compound-treated cotton leaf assessed as antifeedant index at 250 ppm after 24 hr by leaf disk no choice method
Spodoptera litura [9] = test: Larvicidal activity against Spodoptera litura fed on compound-treated castor leaf assessed as mortality at 250 ppm after 96 hr relative to control; outline: as §1
Helicoverpa armigera [10] = test: Larvicidal activity against Helicoverpa armigera fed on compound-treated cotton leaf assessed as mortality at 250 ppm after 96 hr relative to control; outline: as §1
Helicoverpa armigera [11] = test: Larvicidal activity against Helicoverpa armigera fed on compound-treated cotton leaf assessed as mortality at 500 ppm after 96 hr relative to control; outline: as §1
Helicoverpa armigera [12] = test: Larvicidal activity against Helicoverpa armigera fed on compound-treated cotton leaf assessed as mortality after 96 hr relative to control; outline: as §1
Spodoptera litura [13] = test: Antifeedant activity against pre-starved fourth-instar larva of Spodoptera litura fed on compound-treated castor leaf assessed as antifeedant index at 1000 ppm after 24 hr by leaf disc no choice method
Spodoptera litura [14] = test: Larvicidal activity against Spodoptera litura fed on compound-treated castor leaf assessed as mortality at 1000 ppm after 96 hr relative to control; outline: as §1
Helicoverpa armigera [15] = test: Antifeedant activity against pre-starved fourth-instar larva of Helicoverpa armigera fed on compound-treated cotton leaf assessed as antifeedant index at 1000 ppm after 24 hr by leaf disk no choice method
Spodoptera litura [16] = test: Larvicidal activity against Spodoptera litura fed on compound-treated castor leaf assessed as mortality after 96 hr relative to control; outline: as §1
Spodoptera litura [17] = test: Larvicidal activity against Spodoptera litura fed on compound-treated castor leaf assessed as mortality at 125 ppm after 96 hr relative to control; outline: as §1
Helicoverpa armigera [18] = test: Larvicidal activity against Helicoverpa armigera fed on compound-treated cotton leaf assessed as mortality at 1000 ppm after 96 hr relative to control; outline: as §1

SMILES | AFI (Helicoverpa armigera [1]) | mortality at 125 ppm (Helicoverpa armigera [2]) | AFI (Spodoptera litura [3]) | mortality at 500 ppm (Spodoptera litura [4]) | AFI (Spodoptera litura [5]) | AFI (Spodoptera litura [6]) | AFI (Helicoverpa armigera [7]) | AFI (Helicoverpa armigera [8]) | mortality at 250 ppm (Spodoptera litura [9]) | mortality at 250 ppm (Helicoverpa armigera [10]) | mortality at 500 ppm (Helicoverpa armigera [11]) | LC50 (Helicoverpa armigera [12]) | AFI (Spodoptera litura [13]) | mortality at 1000 ppm (Spodoptera litura [14]) | AFI (Helicoverpa armigera [15]) | LC50 (Spodoptera litura [16]) | mortality at 125 ppm (Spodoptera litura [17]) | mortality at 1000 ppm (Helicoverpa armigera [18])
O=C(O)c1cc(O)c2c(c1)C(=O)c1cccc(O)c1C2=O [RHEIN] | 59.98% | 22.5% | 33.05% | 21.2% | 27.28% | 40.85% | 47.82% | 55.06% | 15% | 32.5% | 50% | 606 µg/mL (≈ 2130 µM) | 56.79% | 36.2% | 76.13% | 1190 µg/mL (≈ 4200 µM) | 0% | 67.5%
C/C=C(\C)C(=O)O[C@H]1C[C@@H](OC(C)=O)[C@@]2(C(=O)OC)CO[C@H]3[C@@H](O)[C@@](C)([C@]45O[C@@]4(C)[C@@H]4C[C@H]5O[C@@H]5OC=C[C@@]54O)[C@H]4[C@]1(CO[C@]4(O)C(=O)OC)[C@@H]32 [AZADIRACHTIN A] | 75.88% | 38.8% | 70.08% | 100% | 60.12% | 78.66% | 53.5% | 64.13% | 73.8% | 61.2% | 95% | 186 µg/mL (≈ 258 µM) | 88.02% | 100% | 86.47% | 128 µg/mL (≈ 177 µM) | 52.5% | 100%
